Assay results reported in ChEMBL document CHEMBL1123918, “Thromboxane synthetase inhibitors and antihypertensive agents. 4. N-[(1H-imidazol-1-yl)alkyl] derivatives of quinazoline-2,4(1H,3H)-diones, quinazolin-4(3H)-ones, and 1,2,3-benzotriazin-4(3H)-ones” (J Med Chem, 1987).
Calls of active or inactive are those of the source.

Columns and labels:
[1] = target: T1, Thromboxane-A synthase (Rattus norvegicus) (UniProt P49430); test: Tested for antihypertensive activity in spontaneously hypertensive rats at 100 mg/kg peroral dosage for 2 days; A means active; format: functional, organism-based; parameters: dose 100 mg/kg
T1 sequence (whole entry): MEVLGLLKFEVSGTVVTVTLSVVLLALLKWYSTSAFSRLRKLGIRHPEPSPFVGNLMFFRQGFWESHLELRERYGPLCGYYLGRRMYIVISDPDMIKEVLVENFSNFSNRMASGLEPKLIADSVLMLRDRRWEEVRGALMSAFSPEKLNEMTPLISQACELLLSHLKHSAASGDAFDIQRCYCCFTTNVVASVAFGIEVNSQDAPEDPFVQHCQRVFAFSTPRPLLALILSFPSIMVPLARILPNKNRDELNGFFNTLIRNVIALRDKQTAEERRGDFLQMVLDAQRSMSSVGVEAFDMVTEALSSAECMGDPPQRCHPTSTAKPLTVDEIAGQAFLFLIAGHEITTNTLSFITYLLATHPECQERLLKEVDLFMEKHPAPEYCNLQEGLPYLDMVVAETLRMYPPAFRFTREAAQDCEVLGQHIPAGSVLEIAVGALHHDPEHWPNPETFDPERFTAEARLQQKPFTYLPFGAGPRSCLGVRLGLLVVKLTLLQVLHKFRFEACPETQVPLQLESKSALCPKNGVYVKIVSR
How it was run: (§1)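 Male 16-week-old Okamoto SHR (mean arterial pressure about 170 mmHg) gavaged with compound suspended in 2% preboiled starch (50 mg/mL) at 100 mg/kg or less, with 0.9% NaCl load 25 mL/kg; identical second dose without saline 24 h later. Mean arterial pressure measured 28 h after first dose; one to three rats per compound.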

[2] = target: T2, Thromboxane-A synthase (Rattus norvegicus, UniProt P49430); test: Tested for inhibition of thromboxane synthetase from spontaneously hypertensive rats
T2 sequence (P49430 whole entry): T1 sequence (whole entry)
How it was run: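 Washed SHR platelets in oxygenated Krebs phosphate buffer pH 7.4 (4.5-6.0 X 10^4 platelets/µL) incubated with vehicle or drug 10 min at 37 °C; stopped with ice and citric acid. TXB2 measured by direct RIA. Percent inhibition is relative to vehicle controls after background subtraction. IC50 is read from a plot of inhibition vs log concentration.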

[3] = target: T1, Thromboxane-A synthase (Rattus norvegicus); test: Tested for antihypertensive activity in spontaneously hypertensive rats at 100 mg/kg peroral dosage for 2 days; I is inactive; format: functional, organism-based; parameters: dose 100 mg/kg; how it was run: as §1

Compound | Activity [1] | IC50 [2] | Activity [3]
CC(CNC(=O)c1cc(Cl)ccc1N)Cn1ccnc1 (stereo unspecified) | Active | 90 nM | –
O=c1c2ccccc2ncn1CCCCCCn1ccnc1 | Active | – | –
O=c1[nH]c2c(Cl)cccc2c(=O)n1CCCCCCn1ccnc1 | Active | – | –
CCc1nc2ccc(Cl)cc2c(=O)n1CCCCn1ccnc1 | Active | – | –
Cc1ccc2[nH]c(=O)n(CCCCCn3ccnc3)c(=O)c2c1 | Active | 30 nM | –
Cc1ccc2nnn(CCCCCn3ccnc3)c(=O)c2c1 | Active | – | –
Nc1ccccc1C(=O)NCCCn1ccnc1 | – | – | inactive
CC(Cn1ccnc1)Cn1c(=O)[nH]c2cc(Cl)ccc2c1=O (stereo unspecified) [listing 1 of 2 here] | Active | – | –
O=c1[nH]c2ccccc2c(=O)n1CCCCCn1ccnc1 | Active | 350 nM | –
O=c1[nH]c2c(C(F)(F)F)cccc2c(=O)n1CCCCCn1ccnc1 | Active | 10 nM | –
CC(Cn1ccnc1)Cn1c(=O)[nH]c2ccccc2c1=O (stereo unspecified) | Active | 30 nM | –
Nc1ccc(Br)cc1C(=O)NCCCCn1ccnc1 | Active | – | –
Cc1ccc2nnn(CCCCn3ccnc3)c(=O)c2c1 | Active | 60 nM | –
O=c1[nH]c2c(Cl)cccc2c(=O)n1CCCCCn1ccnc1 | Active | 40 nM | –
CC(CNC(=O)c1ccc(Cl)cc1N)Cn1ccnc1 (stereo unspecified) | Active | – | –
Nc1ccc(Cl)cc1C(=O)NCCCCCCCCn1ccnc1 | Active | – | –
O=c1[nH]c2ccc(Cl)cc2c(=O)n1CCCn1ccnc1 | – | – | inactive
CC(CCn1c(=O)[nH]c2cc(Cl)ccc2c1=O)n1ccnc1 (stereo unspecified) | – | – | inactive
O=c1c2cc(Cl)ccc2ncn1CCCCn1ccnc1 | Active | 500 nM | –
O=c1c2cc(Cl)ccc2nnn1CCCCn1ccnc1 | Active | 240 nM | –
CC(CCn1c(=O)[nH]c2ccc(Cl)cc2c1=O)n1ccnc1 (stereo unspecified) | Active | 150 nM | –
O=c1[nH]c2ccc(Cl)cc2c(=O)n1CCCCCCCCn1ccnc1 | – | – | inactive
Nc1ccc(Cl)cc1C(=O)NCCCn1ccnc1 | Active | – | –
O=c1[nH]c2ccc(Cl)cc2c(=O)n1CCCCn1ccnc1 [listing 1 of 3 here] | Active | – | –
CC(Cn1ccnc1)Cn1c(=O)[nH]c2ccc(Cl)cc2c1=O (stereo unspecified) [listing 1 of 3 here] | – | – | inactive
O=c1[nH]c2ccc(Cl)cc2c(=O)n1CCCCCCCn1ccnc1 | Active | 2 nM | –
O=c1c2ccccc2ncn1CCCCn1ccnc1 | Active | – | –

Compound | Activity [1] | IC50 [2] | Activity [3]
O=c1[nH]c2c(C(F)(F)F)cccc2c(=O)n1CCCCn1ccnc1 | Active | 50 nM | –
O=c1c2ccccc2nnn1CCCn1ccnc1 | Active | 1500 nM | –
O=c1c2ccc(Cl)cc2ncn1CCCCn1ccnc1 | – | – | inactive
CC(Cn1ccnc1)Cn1c(=O)[nH]c2ccc(Cl)cc2c1=O (stereo unspecified) [listing 2 of 3 here] | – | 10 nM | –
O=c1c2ccc(Cl)cc2nnn1CCCCCn1ccnc1 | Active | – | –
O=c1c2cc(Cl)ccc2nnn1CCCCCCCCn1ccnc1 | Active | – | –
O=c1c2cc(Cl)ccc2ncn1CCCCCCCCn1ccnc1 | Active | 40 nM | –
O=c1[nH]c2cc(Cl)ccc2c(=O)n1CCCCCCn1ccnc1 | Active | 200 nM | –
O=c1c2ccccc2ncn1CCCn1ccnc1 | – | – | inactive
Cc1ccc2[nH]c(=O)n(CCCCn3ccnc3)c(=O)c2c1 | Active | 50 nM | –
CC(CCn1cnc2ccc(Cl)cc2c1=O)n1ccnc1 (stereo unspecified) | Active | 8000 nM | –
Nc1ccc(Cl)cc1C(=O)NCCCCCCn1ccnc1 | Active | – | –
CC(Cn1ccnc1)Cn1c(=O)[nH]c2cc(Cl)ccc2c1=O (stereo unspecified) [listing 2 of 2 here] | – | 3 nM | –
O=c1[nH]c2c(Cl)cccc2c(=O)n1CCCCn1ccnc1 | Active | 30 nM | –
O=c1[nH]c2ccc(Cl)cc2c(=O)n1CCCCn1ccnc1 [listing 2 of 3 here] | – | 2 nM | –
Cc1ccc2[nH]c(=O)n(CCC(C)n3ccnc3)c(=O)c2c1 (stereo unspecified) | Active | 70 nM | –
CC(Cn1ccnc1)Cn1c(=O)[nH]c2ccc(Cl)cc2c1=O (stereo unspecified) [listing 3 of 3 here] | – | 8 nM | –
O=c1c2cc(Cl)ccc2ncn1CCCCCn1ccnc1 | – | – | inactive
Nc1ccc(Cl)cc1C(=O)NCCCCCn1ccnc1 | Active | – | –
CC(CCNC(=O)c1cc(Cl)ccc1N)n1ccnc1 (stereo unspecified) | Active | 500 nM | –
Cc1nc2ccc(Cl)cc2c(=O)n1CCCCn1ccnc1 | Active | – | –
Nc1ccc(Cl)cc1C(=O)NCCCCCCCn1ccnc1 | – | – | inactive
O=c1c2ccc(Cl)cc2nnn1CCCCn1ccnc1 | Active | – | –
O=c1c2ccccc2nnn1CCCCCCn1ccnc1 | Active | 50 nM | –
CC(CCn1c(=O)[nH]c2ccccc2c1=O)n1ccnc1 (stereo unspecified) | Active | 700 nM | –
CC(Cn1ccnc1)Cn1cnc2ccccc2c1=O (stereo unspecified) | Active | – | –
CC(Cn1ccnc1)Cn1c(=O)[nH]c2c(C(F)(F)F)cccc2c1=O (stereo unspecified) | Active | 400 nM | –

Compound | Activity [1] | IC50 [2] | Activity [3]
O=c1[nH]c2cc(Cl)ccc2c(=O)n1CCCCCn1ccnc1 | Active | 820 nM | –
CC(CCn1c(=O)[nH]c2c(Cl)cccc2c1=O)n1ccnc1 (stereo unspecified) | Active | 1000 nM | –
Nc1cc(Cl)ccc1C(=O)NCCCCn1ccnc1 | Active | – | –
Nc1ccccc1C(=O)NCCCCn1ccnc1 | – | – | inactive
O=c1c2cc(Br)ccc2nnn1CCCCn1ccnc1 | Active | – | –
Cc1ccc(N)c(C(=O)NCCC(C)n2ccnc2)c1 (stereo unspecified) | Active | 170 nM | –
O=c1[nH]c2ccccc2c(=O)n1CCCCCCn1ccnc1 | Active | 40 nM | –
Cc1ccc2ncn(CCCCn3ccnc3)c(=O)c2c1 | Active | 350 nM | –
O=c1c2ccccc2ncn1CCCCCn1ccnc1 | Active | – | –
O=c1c2cc(Cl)ccc2nnn1CCCCCCn1ccnc1 | Active | – | –
Nc1cc(Cl)ccc1C(=O)NCCCCCn1ccnc1 | – | – | inactive
O=c1c2cc(Cl)ccc2nnn1CCCCCn1ccnc1 | Active | – | –
O=c1[nH]c2ccc(Br)cc2c(=O)n1CCCCn1ccnc1 | Active | 800 nM | –
O=c1c2cc(Cl)ccc2nnn1CCCn1ccnc1 | – | – | inactive
O=c1[nH]c2c(C(F)(F)F)cccc2c(=O)n1CCCCCCn1ccnc1 | Active | – | –
O=c1[nH]c2cc(Cl)ccc2c(=O)n1CCCCn1ccnc1 | Active | 9 nM | –
O=c1c2cc(Cl)ccc2ncn1CCCCCCn1ccnc1 | Active | – | –
O=c1c2ccccc2nnn1CCCCCn1ccnc1 | – | – | inactive
Nc1c(Cl)cccc1C(=O)NCCCCCn1ccnc1 | – | – | inactive
O=c1[nH]c2ccccc2c(=O)n1CCCCn1ccnc1 | Active | – | –
O=c1[nH]c2ccc(Cl)cc2c(=O)n1CCCCCn1ccnc1 | Active | 12 nM | –
O=c1[nH]c2ccc(Cl)cc2c(=O)n1CCCCn1ccnc1 [listing 3 of 3 here] | – | 7 nM | –
O=c1c2ccccc2nnn1CCCCn1ccnc1 | Active | – | –
O=c1[nH]c2ccc(Cl)cc2c(=O)n1CCCCCCn1ccnc1 | Active | 4 nM | –
Nc1ccc(Cl)cc1C(=O)NCCCCn1ccnc1 | – | – | inactive
